Columns and labels:
[1] = tested on: RAW264.7; test: Inhibition of NF-kappaB binding to DNA in LPS-stimulated mouse RAW264.7 cells pretreated for 1 hr before LPS stimulation
[2] = tested on: Jurkat; test: Inhibition of NF-kappaB binding to DNA in TNF-alpha-stimulated human Jurkat T cells pretreated for 1 hr before TNFalpha stimulation; assay type: cell-based
Summary of the method: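 Jurkat T cells (RPMI 1640, 10% FCS, penicillin/streptomycin) were pretreated 1 h with compound at various concentrations, then stimulated 1 h with 200 U/mL TNF-α. High-salt detergent total extracts (10-20 µg protein) were incubated 25 min at room temperature with poly(dI-dC), BSA and a 33P-labeled NF-κB oligonucleotide. The EMSA value is the lowest concentration giving complete inhibition of DNA binding. Run in duplicate.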

[3] = tested on: RAW264.7; test: Cytotoxicity against mouse RAW264.7 cells by trypan blue exclusion method; assay type: cell-based

`C=C1C(=O)O[C@H]2/C=C(\C)CC/C=C(/C)[C@@H](OC(=O)/C(C)=C/C)[C@H](O)[C@@H]12` was tested, and the Activity [1] was 20 µM, the Lowest concentration giving complete inhibition of NF-kappaB DNA binding [2] was 100 µM and the Activity [3] was “Non-toxic”.

`C=C1C(=O)O[C@H]2/C=C(\C)CC/C=C(/C)C(=O)[C@H](OC(=O)[C@@]3(C)O[C@H]3C)[C@@H]12` was tested, and the Activity [1] was 20 µM, the Lowest concentration giving complete inhibition of NF-kappaB DNA binding [2] was 50 µM and the Activity [3] was “Non-toxic”.

For `C=C1C(=O)O[C@@H]2[C@H]1[C@@H](OC(=O)[C@]1(C)O[C@@H]1C)C(=O)[C@@]1(C)C=CC[C@@](C)(O)[C@@H]21`, the Activity [1] was 10 µM, the Lowest concentration giving complete inhibition of NF-kappaB DNA binding [2] was 10 µM and the Activity [3] was “Non-toxic”.

In the case of `C=C1C(=O)O[C@@H]2C3O[C@]3(C)CC/C=C(\C)CC[C@@H]12` (stereo partly specified), the Lowest concentration giving complete inhibition of NF-kappaB DNA binding [2] is reported as 20 µM.

Molecule `C=C1CCC=C(C)[C@@]2(O)[C@H](OC(=O)[C@]3(C)O[C@@H]3C)[C@@H]3[C@@H](OC(=O)[C@@H]3C)[C@H]12` has a Lowest concentration giving complete inhibition of NF-kappaB DNA binding [2] of 200 µM.

Reference: ChEMBL document CHEMBL1151173, “Sesquiterpene lactones from Montanoa hibiscifolia that inhibit the transcription factor NF-kappa B” (J Nat Prod, 2004)
